# Laboratory results taken from ChEMBL document CHEMBL1155031, “Structure-activity relationships of 7-deaza-6-benzylthioinosine analogues as ligands of Toxoplasma gondii adenosine kinase” (J Med Chem, 2008).
# Key:
# [1] = molecular target: T1, Adenosine kinase (Toxoplasma gondii, UniProt Q9TVW2); assay: Binding affinity to purified Toxoplasma gondii adenosine kinase
# T1 sequence (Q9TVW2 whole entry): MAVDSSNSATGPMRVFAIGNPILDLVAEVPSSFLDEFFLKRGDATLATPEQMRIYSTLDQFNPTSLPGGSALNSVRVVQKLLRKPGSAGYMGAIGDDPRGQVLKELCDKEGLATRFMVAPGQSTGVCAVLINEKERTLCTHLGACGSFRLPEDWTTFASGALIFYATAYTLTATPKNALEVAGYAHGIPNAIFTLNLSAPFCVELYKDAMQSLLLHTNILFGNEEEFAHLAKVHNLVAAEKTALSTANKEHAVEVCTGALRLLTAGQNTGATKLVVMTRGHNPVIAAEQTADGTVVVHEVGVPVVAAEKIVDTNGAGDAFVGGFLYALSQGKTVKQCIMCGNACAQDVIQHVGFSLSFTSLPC
# In short: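 Radiometric assay at 37 °C in 50 mM Tris-Cl pH 7.4 with 2.5 mM ATP, 5 mM MgCl₂, creatine phosphate/creatine kinase regeneration and 5 µM [8-¹⁴C]adenosine, plus varied inhibitor. Reaction stopped by boiling, then adenosine and AMP separated by TLC and quantified. Apparent Ki from Dixon plots (1/V vs [I]), taken as equal to apparent Km for alternative substrates. Mean ± SD, ≥2 experiments in triplicate.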
# [2] = system: Toxoplasma gondii; assay: Antitoxoplasma activity against wild type Toxoplasma gondii RH assessed as survival at 5 uM after 18 hrs by [5,6-[…]]uracil incorporation assay; type: functional
# In short: (§1)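 Human foreskin fibroblast monolayers (≤20 passages, RPMI 1640) seeded ~5×10⁵ cells/well, attached 24 h at 37 °C, 5% CO2. Infected with isolated tachyzoites at 1 parasite/cell in 3% FBS for 1 h, then washed. Compounds were dissolved in 50% ethanol and added at final 0, 5, 10, 25 or 50 µM with 10% FBS. Survival was read as radiolabeled uracil incorporation into TCA-precipitated nucleic acid versus untreated controls, at least in triplicate.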
# [3] = system: Toxoplasma gondii; assay: Antitoxoplasma activity against wild type Toxoplasma gondii RH assessed as survival at 10 uM after 18 hrs by [5,6-[…]]uracil incorporation assay; type: functional; in short: as §1
# [4] = system: Toxoplasma gondii; assay: Antitoxoplasma activity against wild type Toxoplasma gondii RH assessed as survival at 25 uM after 18 hrs by [5,6-[…]]uracil incorporation assay; type: functional; in short: as §1
# [5] = system: Toxoplasma gondii; assay: Antitoxoplasma activity against wild type Toxoplasma gondii RH assessed as survival at 50 uM after 18 hrs by [5,6-[…]]uracil incorporation assay; type: functional; in short: as §1
# [6] = system: Toxoplasma gondii; assay: Antitoxoplasma activity against wild type Toxoplasma gondii RH assessed as survival after 18 hrs by [5,6-[…]]uracil incorporation assay; type: functional, organism-based
# [7] = system: Toxoplasma gondii; assay: Antitoxoplasma activity against adenosine kinase deficient Toxoplasma gondii TgAK-3 assessed as survival at 5 uM after 18 hrs by [5,6-[…]]uracil incorporation assay; type: functional; in short: as §1
# [8] = system: Toxoplasma gondii; assay: Antitoxoplasma activity against adenosine kinase deficient Toxoplasma gondii TgAK-3 assessed as survival at 10 uM after 18 hrs by [5,6-[…]]uracil incorporation assay; type: functional; in short: as §1
# [9] = system: Toxoplasma gondii; assay: Antitoxoplasma activity against adenosine kinase deficient Toxoplasma gondii TgAK-3 assessed as survival at 25 uM after 18 hrs by [5,6-[…]]uracil incorporation assay; type: functional; in short: as §1
# [10] = system: Toxoplasma gondii; assay: Antitoxoplasma activity against adenosine kinase deficient Toxoplasma gondii TgAK-3 assessed as survival at 50 uM after 18 hrs by [5,6-[…]]uracil incorporation assay; type: functional; in short: as §1
# [11] = Toxicity against human foreskin fibroblasts at 5 uM after 48 hrs by MTT method; type: cell-based, Fibroblast; conditions: read-out: Survival
# In short: (§2)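 Uninfected human foreskin fibroblasts (≤20 passages, RPMI 1640) seeded ~10⁵ cells/well and attached ≥24 h at 37 °C, 5% CO2. Compound in medium added to final concentrations, then 48 h incubation. MTT was added for 4 h, formazan dissolved in DMSO and absorbance read at 540 nm. At least two independent experiments, each in triplicate.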
# [12] = Toxicity against human foreskin fibroblasts at 10 uM after 48 hrs by MTT method; type: cell-based, Fibroblast; conditions: read-out: Survival; in short: as §2
# [13] = Toxicity against human foreskin fibroblasts at 25 uM after 48 hrs by MTT method; type: cell-based, Fibroblast; conditions: read-out: Survival; in short: as §2
# [14] = Toxicity against human foreskin fibroblasts at 50 uM after 48 hrs by MTT method; type: cell-based, Fibroblast; conditions: read-out: Survival; in short: as §2
structure (smiles),measurement,setting,value
OC[C@H]1O[C@@H](n2ccc3c(SCc4ccccc4)ncnc32)[C@H](O)[C@@H]1O,Ki,[1],28 µM
OC[C@H]1O[C@@H](n2ccc3c(SCc4ccc(F)cc4)ncnc32)[C@H](O)[C@@H]1O,Ki,[1],37 µM
N#Cc1ccc(CSc2ncnc3c2ccn3[C@@H]2O[C@H](CO)[C@@H](O)[C@H]2O)cc1,Ki,[1],5.2 µM
same,survival at 5 µM,[2],52.5%
same,survival at 10 µM,[3],4%
same,survival at 25 µM,[4],0%
same,survival at 50 µM,[5],0%
same,IC50,[6],5.3 µM
same,survival at 5 µM,[7],98.4%
same,survival at 10 µM,[8],100%
same,survival at 25 µM,[9],100%
same,survival at 50 µM,[10],100%
same,"viability at 48 h, 5 µM",[11],100%
same,"viability at 48 h, 10 µM",[12],100%
same,"viability at 48 h, 25 µM",[13],94.3%
same,"viability at 48 h, 50 µM",[14],82.1%
Cc1ccc(CSc2ncnc3c2ccn3[C@@H]2O[C@H](CO)[C@@H](O)[C@H]2O)cc1,Ki,[1],19 µM
COc1ccc(CSc2ncnc3c2ccn3[C@@H]2O[C@H](CO)[C@@H](O)[C@H]2O)cc1,Ki,[1],5.8 µM
same,survival at 5 µM,[2],49.8%
same,survival at 10 µM,[3],5%
same,survival at 25 µM,[4],0%
same,survival at 50 µM,[5],0%
same,IC50,[6],4.6 µM
same,survival at 5 µM,[7],100%
same,survival at 10 µM,[8],100%
same,survival at 25 µM,[9],100%
same,survival at 50 µM,[10],100%
same,"viability at 48 h, 5 µM",[11],100%
same,"viability at 48 h, 10 µM",[12],100%
same,"viability at 48 h, 25 µM",[13],100%
same,"viability at 48 h, 50 µM",[14],90.6%
OC[C@H]1O[C@@H](n2ccc3c(SCc4ccc(Cl)c(Cl)c4)ncnc32)[C@H](O)[C@@H]1O,Ki,[1],29 µM
OC[C@H]1O[C@@H](n2ccc3c(SCc4ccc(F)cc4F)ncnc32)[C@H](O)[C@@H]1O,Ki,[1],16 µM
Cc1ccccc1CSc1ncnc2c1ccn2[C@@H]1O[C@H](CO)[C@@H](O)[C@H]1O,Ki,[1],228 µM
O=[N+]([O-])c1cccc(CSc2ncnc3c2ccn3[C@@H]2O[C@H](CO)[C@@H](O)[C@H]2O)c1,Ki,[1],45 µM
OC[C@H]1O[C@@H](n2ccc3c(SCc4c(F)cccc4Cl)ncnc32)[C@H](O)[C@@H]1O,Ki,[1],7.2 µM
OC[C@H]1O[C@@H](n2ccc3c(SCc4cccc(C(F)(F)F)c4)ncnc32)[C@H](O)[C@@H]1O,Ki,[1],22 µM
OC[C@H]1O[C@@H](n2cc(I)c3c(SCc4ccccc4)ncnc32)[C@H](O)[C@@H]1O,Ki,[1],82.6 µM
OC[C@H]1O[C@@H](n2ccc3c(SCc4ccc(Cl)cc4)ncnc32)[C@H](O)[C@@H]1O,Ki,[1],11 µM
O=[N+]([O-])c1ccc(CSc2ncnc3c2ccn3[C@@H]2O[C@H](CO)[C@@H](O)[C@H]2O)cc1,Ki,[1],35 µM
OC[C@H]1O[C@@H](n2ccc3c(SCc4ccc(Br)cc4)ncnc32)[C@H](O)[C@@H]1O,Ki,[1],253 µM
CC(C)(C)c1ccc(CSc2ncnc3c2ccn3[C@@H]2O[C@H](CO)[C@@H](O)[C@H]2O)cc1,Ki,[1],24 µM
OC[C@H]1O[C@@H](n2ccc3c(SCc4ccc(OC(F)(F)F)cc4)ncnc32)[C@H](O)[C@@H]1O,Ki,[1],35 µM
OC[C@H]1O[C@@H](n2ccc3c(SCc4ccc(Cl)cc4Cl)ncnc32)[C@H](O)[C@@H]1O,Ki,[1],26 µM
OC[C@H]1O[C@@H](n2ccc3c(SCc4ccccc4F)ncnc32)[C@H](O)[C@@H]1O,Ki,[1],59 µM
OC[C@H]1O[C@@H](n2ccc3c(SCc4ccccc4Cl)ncnc32)[C@H](O)[C@@H]1O,Ki,[1],36 µM
COC(=O)c1ccc(CSc2ncnc3c2ccn3[C@@H]2O[C@H](CO)[C@@H](O)[C@H]2O)cc1,Ki,[1],7 µM
C=Cc1ccc(CSc2ncnc3c2ccn3[C@@H]2O[C@H](CO)[C@@H](O)[C@H]2O)cc1,Ki,[1],180 µM
Cc1cccc(CSc2ncnc3c2ccn3[C@@H]2O[C@H](CO)[C@@H](O)[C@H]2O)c1,Ki,[1],8.5 µM
OC[C@H]1O[C@@H](n2ccc3c(SCc4ccccc4Br)ncnc32)[C@H](O)[C@@H]1O,Ki,[1],106 µM
OC[C@H]1O[C@@H](n2cnc3c(SCc4ccccc4)ncnc32)[C@H](O)[C@@H]1O [6-BENZYLTHIOINOSINE],Ki,[1],37.7 µM
Nc1ncnc2c1ncn2[C@@H]1O[C@H](CO)[C@@H](O)[C@H]1O [ADENOSINE],Ki,[1],8.9 µM
CCc1nc(N)nc(N)c1-c1ccc(Cl)cc1 [PYRIMETHAMINE],survival at 5 µM,[2],55.6%
same,survival at 10 µM,[3],36.5%
same,survival at 25 µM,[4],13.8%
same,survival at 50 µM,[5],5.8%
same,IC50,[6],5.9 µM
same,"viability at 48 h, 5 µM",[11],101%
same,"viability at 48 h, 10 µM",[12],100%
same,"viability at 48 h, 25 µM",[13],108%
same,"viability at 48 h, 50 µM",[14],108%
Nc1ccc(S(=O)(=O)Nc2ncccn2)cc1 [SULFADIAZINE],survival at 5 µM,[2],74.6%
same,survival at 10 µM,[3],64.8%
same,survival at 25 µM,[4],59.8%
same,survival at 50 µM,[5],46.4%
same,IC50,[6],41.2 µM
same,"viability at 48 h, 5 µM",[11],98.2%
same,"viability at 48 h, 10 µM",[12],99.8%
same,"viability at 48 h, 25 µM",[13],99.8%
same,"viability at 48 h, 50 µM",[14],102%
